HUVEC inhibit = human endothelial cell proliferation inhibition; HUVEC proliferation, CellTiter-Glo luminescence, 72 h; hits give low values; viability, % at 10 µM (by protocol); 1.1% of 86,000 active; AID 648;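 active = viability at or below 30%; inactive = viability above 30%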;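 also: 100% = median luminescence of DMSO-only cell control wells on each plate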
F-actin modifier = alters cytoskeleton assembly in HUVEC cells; inhibition, % at 2 µM; HUVEC TNFa F-actin phalloidin imaging, high content; 0.18% of 91,000 active;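 active = inhibition above the batch mean plus 3 SD and confirmed as a hit by visual image inspection, cut at about 30% in these data, passing the limit was not always enough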
Lung fibro prol = blocks proliferation of human lung fibroblasts. LL 47 human lung fibroblast viability, ATP luminescence; hits give low values. viability, % at 10 µM. 1.1% of 85,000 active;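 active = viability at or below 50% in the single dose screen; inactive = viability above 50%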;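 also: compound exposure lasted 72 h before the ATP readout; 100% = median luminescence of untreated cell-only wells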
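Assay system: human lung fibroblast line LL 47, low passage. Input: 1,150 fibroblasts seeded per well. Times: overnight cell rest, 72 h compound treatment at 37 °C. Evaluation: % viability of median cell-only signal. Technique: luminescent ATP detection, CellTiter-Glo. Control set: cell-only wells, no compound.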
Jurkat viability = cytotoxic compounds reducing Jurkat cell viability; Jurkat E6.1 viability, ATP luminescence, 48 h; 1.2% of 56,000 active; inhibition, % at 4 µM;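 active = inhibition above the mean inhibition of all tested compounds plus 3 SD, cut at about 28% in these data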
H69AR growth 86K = blocks growth of human H69AR lung tumor cells; viability, % at 10 µM; 6% of 85,000 active; H69AR lung tumor viability, ATP luminescence, 72 h; hits give low values;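 active = viability at or below 40%; inactive = viability above 40%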;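 also: multidrug resistant small cell line overexpressing MRP-1 efflux transporter; 100% = mean luminescence of untreated control wells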
PTK2B oligo ant = blocks oligomerization of human Pyk2 in cells | Q14289 | 0.83% of 99,000 active | Q293 cells, Pyk2 FERM NanoBiT luminescence; hits give low values | AID 1347419 | z-score (the deposit names both 25 µM and 10 µM);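 active = Z-score of -3 or lower, scaled per plate to the spread of control and sample wells; inactive = z-score above -3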;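 also: negative z-score means lost luminescence so less FERM oligomerization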
Target sequence (Q14289 whole entry, looked up): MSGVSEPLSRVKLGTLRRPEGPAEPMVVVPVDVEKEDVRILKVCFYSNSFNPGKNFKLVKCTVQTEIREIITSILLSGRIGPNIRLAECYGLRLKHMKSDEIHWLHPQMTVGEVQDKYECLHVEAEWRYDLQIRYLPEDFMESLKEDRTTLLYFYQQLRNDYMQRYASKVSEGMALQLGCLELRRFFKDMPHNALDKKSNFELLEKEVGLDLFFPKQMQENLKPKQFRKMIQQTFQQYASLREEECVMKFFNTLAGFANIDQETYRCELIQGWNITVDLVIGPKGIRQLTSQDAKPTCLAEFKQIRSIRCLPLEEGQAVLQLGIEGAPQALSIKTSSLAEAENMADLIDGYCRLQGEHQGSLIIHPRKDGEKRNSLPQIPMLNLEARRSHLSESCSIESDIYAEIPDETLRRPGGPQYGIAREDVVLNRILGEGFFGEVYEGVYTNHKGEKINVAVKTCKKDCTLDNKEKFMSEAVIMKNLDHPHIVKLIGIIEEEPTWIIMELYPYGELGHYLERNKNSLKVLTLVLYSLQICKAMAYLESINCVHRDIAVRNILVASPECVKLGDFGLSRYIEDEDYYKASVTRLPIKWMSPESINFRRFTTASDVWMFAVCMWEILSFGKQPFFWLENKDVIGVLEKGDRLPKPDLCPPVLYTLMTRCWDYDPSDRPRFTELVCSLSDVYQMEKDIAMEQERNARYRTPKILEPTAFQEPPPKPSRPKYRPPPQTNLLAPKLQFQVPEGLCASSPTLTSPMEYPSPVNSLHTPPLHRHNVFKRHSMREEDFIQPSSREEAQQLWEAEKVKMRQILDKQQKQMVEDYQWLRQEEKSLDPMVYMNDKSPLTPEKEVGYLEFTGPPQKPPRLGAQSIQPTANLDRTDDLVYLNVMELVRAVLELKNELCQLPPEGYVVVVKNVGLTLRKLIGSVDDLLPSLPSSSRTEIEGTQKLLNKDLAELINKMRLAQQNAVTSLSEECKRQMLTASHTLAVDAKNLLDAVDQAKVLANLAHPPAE
An asterisk follows results filed as active. Shown are actives, neighbours in structure and some others; about 6% of the full set was active somewhere.

Screening COc1ccccc1-c1cc(C(F)(F)F)nc(S(=O)(=O)CCCC(=O)NC(C)C)n1 returned F-actin modifier -2, Jurkat viability 0 and PTK2B oligo ant -0.86.
For Cn1nc(C(F)(F)F)c(C(=O)Nc2ccc(F)cc2F)c1Sc1ccc(C(F)(F)F)cc1 the results were F-actin modifier 63* and PTK2B oligo ant -0.7.
For CC(=O)OC(C(=O)NCc1ccc(F)cc1)c1ccccn1 (centres undefined) the results were HUVEC inhibit 109, F-actin modifier -4, Lung fibro prol 106, H69AR growth 86K 110 and PTK2B oligo ant -0.09.
Screening N#Cc1ncc(C(F)(F)F)cc1Sc1ccc(N)cc1 returned HUVEC inhibit 89, Lung fibro prol 94, H69AR growth 86K 36* and PTK2B oligo ant -0.91.
CC(C)c1cc(NCC2CCCO2)n2c(nc3ccccc32)c1C#N (centres undefined) was read as HUVEC inhibit 80, F-actin modifier 6, Lung fibro prol 95, H69AR growth 86K 9.7* and PTK2B oligo ant -1.3.
`O=C(COc1ccc(Cl)cc1)N/N=C/CCc1ccccc1` gave F-actin modifier -17 and PTK2B oligo ant 1.7.
CCOc1ccccc1C(=O)N1CCN(c2cccc(Cl)c2)CC1 was read as HUVEC inhibit 30, F-actin modifier -5, Lung fibro prol 57, Jurkat viability 98*, H69AR growth 86K 31* and PTK2B oligo ant 0.84.
Screening O=C(Nc1ccc(Br)cc1)c1ccc(N2C(=O)C3CC=C(Cl)CC3C2=O)cc1 (centres undefined) returned HUVEC inhibit 36, Lung fibro prol 92, H69AR growth 86K 25* and PTK2B oligo ant -0.81.
Screening CN1CCN(CCCNC(=O)c2cc3c(-c4ccc(Cl)cc4)nn(C)c3s2)CC1 returned HUVEC inhibit 1.9*, F-actin modifier 9, Lung fibro prol 14*, Jurkat viability 0 and H69AR growth 86K 4.5*.
`CCOC(=O)c1cnc2ccc(OCC)cc2c1N1CCN(c2ccccc2OC)CC1` gave HUVEC inhibit 67, F-actin modifier -5, Lung fibro prol 87, H69AR growth 86K 29* and PTK2B oligo ant -1.9.
For COc1ccc(S(=O)(=O)Nc2ccc(F)c(Cl)c2)cc1OC the results were HUVEC inhibit 100, Jurkat viability 6, H69AR growth 86K 115 and PTK2B oligo ant -1.7.
Cc1ccc(S(=O)(=O)/N=C(\Sc2ccccc2)c2ccccc2)cc1 was read as HUVEC inhibit 35, F-actin modifier 7, Lung fibro prol 60, H69AR growth 86K 41 and PTK2B oligo ant -0.22.
O=C(Cc1ccc(Cl)cc1)NCC(=O)N1CCCC1 was read as HUVEC inhibit 87, F-actin modifier -8, Lung fibro prol 106, Jurkat viability 4, H69AR growth 86K 97 and PTK2B oligo ant -0.53.
For COc1ccc(CNC(=O)CSc2nc(-c3ccccc3)cc(-c3cccs3)c2C#N)cc1 the results were HUVEC inhibit 57, F-actin modifier 2, Lung fibro prol 99, H69AR growth 86K 78 and PTK2B oligo ant 0.3.
For O=C(c1ccc2c(=O)n(Cc3ccc4c(c3)OCO4)c(=S)[nH]c2c1)N1CCCCC1 the results were HUVEC inhibit 73, F-actin modifier -2, Lung fibro prol 93, H69AR growth 86K 35* and PTK2B oligo ant 0.64.
`CN=C(Nc1cc(C)nn1CCC#N)c1ccccc1` gave HUVEC inhibit 106, F-actin modifier -39, Lung fibro prol 100, Jurkat viability -4, H69AR growth 86K 101 and PTK2B oligo ant 0.87.
For COc1ccc(C2=NN(C(C#N)c3ccc(OC)cc3)C(c3ccccc3)C2)cc1 (centres undefined) the results were PTK2B oligo ant -0.08.
Screening Cc1nn(-c2ccc(Cl)cc2)c2[nH]c(=O)c(CNCc3ccc4c(c3)OCO4)cc12 returned HUVEC inhibit 82, F-actin modifier 10, Lung fibro prol 88, Jurkat viability -4, H69AR growth 86K 32* and PTK2B oligo ant -2.1.
`O=c1c2ccccc2nc(SCc2nc3ccccc3s2)n1Cc1ccco1` gave HUVEC inhibit 42, F-actin modifier -5, Lung fibro prol 60, Jurkat viability 6, H69AR growth 86K 33* and PTK2B oligo ant 1.4.
`Cc1ccn2c(-c3csc(NCc4ccccc4)n3)c(C)nc2c1` gave HUVEC inhibit 63, F-actin modifier -3, Lung fibro prol 85, H69AR growth 86K 22* and PTK2B oligo ant 1.4.
For COCCNC(=O)c1cc2c(=O)n3cccc(C)c3nc2n1C the results were HUVEC inhibit 52, Lung fibro prol 73, Jurkat viability -2 and H69AR growth 86K 27*.
CCc1nnc(NC(=O)c2ccc(S(=O)(=O)N(CC)CC)cc2)s1 was read as HUVEC inhibit 93, F-actin modifier -17, Lung fibro prol 100, Jurkat viability 1 and H69AR growth 86K 100.
For COC(=O)Cc1c[nH]c2cccc(OCC(O)CN(Cc3ccccc3)C(C)C)c12 (centres undefined) the results were HUVEC inhibit 94, F-actin modifier -23, Lung fibro prol 91, H69AR growth 86K 88 and PTK2B oligo ant 0.72.
`COc1ccccc1/C=C/C(=O)c1cc(Br)ccc1OC(=O)c1ccco1` gave PTK2B oligo ant -2.9.
N/C(Cc1cccs1)=N\OC(=O)COc1ccc(Br)cc1Cl was read as HUVEC inhibit 83, F-actin modifier 37*, Lung fibro prol 86, H69AR growth 86K 76 and PTK2B oligo ant 0.35.
Screening Oc1ccc(Br)cc1CN1CCCCCCC1 returned HUVEC inhibit 103, F-actin modifier 14, Lung fibro prol 94, Jurkat viability 0, H69AR growth 86K 93 and PTK2B oligo ant -0.37.
Screening COC(=O)c1scc(C)c1N/N=C(\C)c1cc(F)c(Cl)cc1F returned HUVEC inhibit 96, F-actin modifier 15, Lung fibro prol 98, H69AR growth 86K 84 and PTK2B oligo ant 1.2.
For COc1ccc(OCC(O)Cn2cnc(-c3ccc(Br)cc3)c2)cc1 (centres undefined) the results were HUVEC inhibit 84, F-actin modifier 8, Lung fibro prol 99, H69AR growth 86K 39* and PTK2B oligo ant -0.27.
Screening CN1CCc2nc(SCC(=O)Nc3ccc(F)cc3)c(C#N)cc2C1 returned HUVEC inhibit 111, F-actin modifier -1, Lung fibro prol 94, Jurkat viability -2 and H69AR growth 86K 86.

From PubChem
